Laboratory results as given in ChEMBL document CHEMBL1255465, “Persistence of uropathogenic Escherichia coli in the face of multiple antibiotics” (Antimicrob Agents Chemother, 2010).
The source made the active and inactive calls. The rule behind the calls is not given here.

Columns and labels:
Escherichia coli [1] = assay: Antibacterial activity against uropathogenic Escherichia coli UTI89 assessed as degradation of preexisting biofilm after 24 hrs by microscopy; type: functional, organism-based
In short: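 UTI89 diluted 1:100 into M9 medium and grown statically 48 h at 37°C in microtiter wells. Nonadherent cells removed, fresh M9 ± drug added for 24 h, using the higher of two tested concentrations. Viable bacteria in biofilms visualized by Live/Dead BacLight staining and microscopy.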

5637 [2] = assay: Cytotoxicity against human 5637 cells assessed as mild induction of cell death by LDH release assay; type: cell-based
Escherichia coli [3] = assay: Antibacterial activity against uropathogenic Escherichia coli UTI89 infected in human 5637 cells assessed as decrease in intracellular bacterial level at 1000 to 2000 ug/ml after 12 hrs by serial dilution method; type: functional, organism-based
In short: (§1)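 Confluent 5637 monolayers in triplicate infected with UTI89 (24-h static LB culture, type 1 pili) at MOI ~15 and spun 600 × g for 5 min. After 2 h: gentamicin 100 μg/ml for 2 h, then 10 μg/ml for 14 h. Then 12 h with drug at two concentrations. Cells lysed in 0.4% Triton X-100 and plated on LB agar. Titers expressed relative to 800 μg/ml gentamicin. ≥3 independent assays.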

5637 [4] = assay: Cytotoxicity against human 5637 cells assessed as mild induction of cell death by trypan blue exclusion assay; type: cell-based
In short: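 Integrity of 5637 cells after drug treatment assessed by 0.4% trypan blue exclusion, following a standard protocol.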

Escherichia coli [5] = assay: Antibacterial activity against uropathogenic Escherichia coli UTI89 assessed as inhibition of biofilm formation after 24 hrs by microtiterplate-based assay; type: functional, organism-based
In short: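 Biofilms of UTI89 formed for 48 h at 37°C without shaking in M9 (1:100 inoculum, triplicate wells). Fresh M9 ± drug (higher of two tested concentrations) then added for 24 h. Biomass stained with 0.1% crystal violet, solubilized in DMSO, read at A562, and expressed relative to untreated controls. Three independent experiments.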

Escherichia coli [6] = assay: Antibacterial activity against uropathogenic Escherichia coli UTI89 infected in human 5637 cells assessed as decrease in intracellular bacterial level at 1200 to 1600 ug/ml after 12 hrs by serial dilution method; type: functional, organism-based; in short: as §1
Escherichia coli [7] = settings: UTI89, 5637, 2 to 3 ug/ml
Escherichia coli [8] = settings: UTI89, Urothelium, 2 mg/kg
Escherichia coli [9] = assay: Antibacterial activity against uropathogenic Escherichia coli UTI89 isolated from urine samples of infected CBA/J mouse after 24 hrs by disk diffusion assay; type: functional, organism-based
In short: (§2)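 Urine collected by gentle bladder pressure 2 h after oral dosing of UTI89-infected CBA/J mice. 10 μl spotted on 7-mm filter discs, placed on fresh UTI89 lawns on LB agar. Clearance diameter measured after 24 h at 37°C. Urine drug level calculated from standard curves of discs holding known antibiotic concentrations.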

Escherichia coli [10] = settings: UTI89, Urinary bladder, 2 mg/kg
Escherichia coli [11] = settings: UTI89, Urothelium, 2 mg/kg; remark: listed apart in the source
Escherichia coli [12] = assay: Antibacterial activity against uropathogenic Escherichia coli UTI89 infected in human 5637 cells assessed as decrease in intracellular bacterial level at 1000 to 3000 ug/ml after 12 hrs by serial dilution method; type: functional, organism-based; in short: as §1
Escherichia coli [13] = assay: Antibacterial activity against uropathogenic Escherichia coli UTI89 infected in human 5637 cells assessed as decrease in intracellular bacterial level at 200 to 300 ug/ml after 12 hrs by serial dilution method; type: functional, organism-based; in short: as §1
Escherichia coli [14] = assay: Antibacterial activity against uropathogenic Escherichia coli UTI89 infected in human 5637 cells assessed as decrease in intracellular bacterial level at 800 to 1200 ug/ml after 12 hrs by serial dilution method; type: functional, organism-based
In short: (§3)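 UTI89 was grown 24 h static in LB (type 1 pili) and added to confluent 5637 monolayers at MOI ~15, spun 600 × g for 5 min. After 2 h at 37°C: gentamicin 100 μg/ml for 2 h, then 10 μg/ml for 14 h. Next, 12 h with antibiotic at two concentrations. Lysis in 0.4% Triton X-100, serial-dilution plating; titers relative to 800 μg/ml gentamicin. ≥3 independent assays in triplicate, mean ± SEM.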

Escherichia coli [15] = assay: Antibacterial activity against uropathogenic Escherichia coli UTI89 infected in human 5637 cells assessed as decrease in intracellular bacterial level at 300 to 500 ug/ml after 12 hrs by serial dilution method; type: functional, organism-based; in short: as §3
Escherichia coli [16] = assay: Antibacterial activity against uropathogenic Escherichia coli UTI89 infected in human 5637 cells assessed as decrease in intracellular bacterial level at 400 to 700 ug/ml after 12 hrs by serial dilution method; type: functional, organism-based; in short: as §1
Escherichia coli [17] = assay: Antibacterial activity against uropathogenic Escherichia coli UTI89 infected in human 5637 cells assessed as decrease in intracellular bacterial level at 600 to 1000 ug/ml after 12 hrs by serial dilution method; type: functional, organism-based; in short: as §1
Escherichia coli [18] = assay: Antibacterial activity against uropathogenic Escherichia coli UTI89 infected in CBA/J mouse assessed as decrease in bacterial load in bladder at 700 ug/kg, po administered on day 3 postinfection daily for 3 days measured on day 9 post-inoculation; type: functional, organism-based; settings: Urinary bladder
In short: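 Female CBA/J mice, 7–8 weeks old, inoculated transurethrally with ~10^7 CFU UTI89 (24-h static LB culture) in 50 μl PBS. From day 3, one oral gavage daily for 3 days, 50 μl; controls given water. On day 9, bladders homogenized in PBS with 0.025% Triton X-100 and plated on LB agar for CFU. 11 mice from two experiments; Mann-Whitney U test.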

[19] = Drug level in Escherichia coli UTI89-infected CBA/J mouse urine at 700 ug/kg, po after 2 hrs; type: ADME, organism-based; settings: in vivo, 0.7 mg/kg; in short: as §2
Escherichia coli [20] = assay: Antibacterial activity against uropathogenic Escherichia coli UTI89 infected in human 5637 cells assessed as decrease in intracellular bacterial level at 12 to 100 ug/ml after 12 hrs by serial dilution method; type: functional, organism-based; in short: as §1
Escherichia coli [21] = assay: Antibacterial activity against pGEN-GFP carrying uropathogenic Escherichia coli UTI89 isolated from bladder samples of infected CBA/J mouse assessed as decrease in growth of intracellular bacterial community at 12 ug/ml treated 6 hrs postinfection measured after 18 hrs; type: functional, organism-based
In short: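 Bladders from female CBA/J mice taken 6 h after transurethral inoculation with GFP(LVA)-plasmid UTI89, then halved, splayed and pinned lumen-up under Ringer solution (pH 7.4). Drug combination added at 12 and 700 μg/ml. GFP-positive IBCs counted by fluorescence stereomicroscopy at set times up to 18 h. n = 8 mice per group; Mann-Whitney U test.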

Escherichia coli [22] = assay: Antibacterial activity against uropathogenic Escherichia coli UTI89 infected in CBA/J mouse assessed as decrease in bacterial invasion into layers of urothelium at 700 ug/kg, po administered on day 3 postinfection daily for 3 days measured on day 9 post-inoculation; type: functional, organism-based
Escherichia coli [23] = assay: Antibacterial activity against uropathogenic Escherichia coli UTI89 infected in CBA/J mouse assessed as decrease in bacterial invasion into layers of urothelium at 700 ug/kg, po administered on day 3 postinfection daily for 3 days measured on day 9 post-inoculation in presence of Triton X-100; type: functional, organism-based
Escherichia coli [24] = assay: Antibacterial activity against uropathogenic Escherichia coli UTI89 infected in human 5637 cells assessed as decrease in intracellular bacterial level at 250 to 300 ug/ml after 12 hrs by serial dilution method; type: functional, organism-based; in short: as §1
[25] = Drug level in Escherichia coli UTI89-infected CBA/J mouse urine at 200 ug/kg, sc after 2 hrs; type: ADME, organism-based; settings: in vivo, 0.2 mg/kg
In short: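 Urine was collected 2 h after dosing by gentle bladder pressure. 10-μl aliquots went onto 7-mm sterile filter discs laid on fresh UTI89 lawns on LB agar. Clearance diameters were read after 24 h at 37°C, and levels were calculated from standard curves of discs with known antibiotic concentrations.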

Escherichia coli [26] = assay: Antibacterial activity against uropathogenic Escherichia coli UTI89 infected in CBA/J mouse assessed as decrease in bacterial invasion into layers of urothelium at 200 ug/kg, sc administered on day 3 postinfection daily for 3 days measured on day 9 post-inoculation in presence of Triton X-100; type: functional, organism-based
Escherichia coli [27] = assay: Antibacterial activity against uropathogenic Escherichia coli UTI89 infected in human 5637 cells assessed as decrease in intracellular bacterial level at 400 to 800 ug/ml after 12 hrs by serial dilution method; type: functional, organism-based; in short: as §3
Escherichia coli [28] = assay: Antibacterial activity against uropathogenic Escherichia coli UTI89 infected in CBA/J mouse assessed as decrease in bacterial invasion into layers of urothelium at 200 ug/kg, sc administered on day 3 postinfection daily for 3 days measured on day 9 post-inoculation; type: functional, organism-based
Escherichia coli [29] = assay: Antibacterial activity against uropathogenic Escherichia coli UTI89 infected in CBA/J mouse assessed as decrease in bacterial load in bladder at 200 ug/kg, sc administered on day 3 postinfection daily for 3 days measured on day 9 post-inoculation; type: functional, organism-based; settings: Urinary bladder

NCC[C@H](O)C(=O)N[C@@H]1C[C@H](N)[C@@H](O[C@H]2O[C@H](CN)[C@@H](O)[C@H](O)[C@H]2O)[C@H](O)[C@H]1O[C@H]1O[C@H](CO)[C@@H](O)[C@H](N)[C@H]1O [AMIKACIN]
Activity (Escherichia coli [1]): Active
Activity 5637 [2]: Toxic
inhibition (Escherichia coli [3]): Active
Activity 5637 [4]: Toxic

CC1=C(C(=O)O)N2C(=O)[C@@H](NC(=O)[C@H](N)c3ccc(O)cc3)[C@H]2SC1 [CEFADROXIL]
Activity (Escherichia coli [1]): Active
Activity 5637 [2]: Toxic
Biofilm inhibition activity (Escherichia coli [5]): Active
Activity 5637 [4]: Toxic
inhibition (Escherichia coli [6]): Active

O=C(O)c1cn(C2CC2)c2cc(N3CCNCC3)c(F)cc2c1=O [CIPROFLOXACIN]
inhibition (Escherichia coli [7]): Active
Activity (Escherichia coli [1]): Active
Activity 5637 [2]: Toxic
inhibition (Escherichia coli [8]): Active
Activity (Escherichia coli [9]): Active
inhibition (Escherichia coli [10]): Active
Activity 5637 [4]: Toxic
inhibition (Escherichia coli [11]): inactive

NC[C@H]1O[C@H](O[C@H]2[C@H](O)[C@@H](O[C@H]3O[C@H](CO)[C@@H](O)[C@H](N)[C@H]3O)[C@H](N)C[C@@H]2N)[C@H](O)[C@@H](O)[C@@H]1O [KANAMYCIN]
Activity (Escherichia coli [1]): Active
Activity 5637 [2]: Toxic
inhibition (Escherichia coli [12]): Active
Activity 5637 [4]: Toxic

C[C@H]1COc2c(N3CCN(C)CC3)c(F)cc3c(=O)c(C(=O)O)cn1c23.C[C@H]1COc2c(N3CCN(C)CC3)c(F)cc3c(=O)c(C(=O)O)cn1c23.O [LEVOFLOXACIN]
Activity (Escherichia coli [1]): Active
Activity 5637 [2]: Toxic
Activity 5637 [4]: Toxic
inhibition (Escherichia coli [13]): Active

CCOc1ccc2ccccc2c1C(=O)N[C@@H]1C(=O)N2[C@@H]1SC(C)(C)[C@@H]2C(=O)O [NAFCILLIN]
Activity (Escherichia coli [1]): Active
Activity 5637 [2]: Toxic
Activity 5637 [4]: Toxic
inhibition (Escherichia coli [6]): Active

CCn1cc(C(=O)O)c(=O)c2ccc(C)nc21 [NALIDIXIC ACID]
Activity (Escherichia coli [1]): Active
Activity 5637 [2]: Toxic
inhibition (Escherichia coli [14]): Active
Activity 5637 [4]: Toxic

O=C1CN(/N=C/c2ccc([N+](=O)[O-])o2)C(=O)N1 [NITROFURANTOIN]
inhibition (Escherichia coli [15]): Active
Activity (Escherichia coli [1]): Active
Activity 5637 [2]: Toxic
Activity 5637 [4]: Toxic

CCn1cc(C(=O)O)c(=O)c2cc(F)c(N3CCNCC3)cc21 [NORFLOXACIN]
inhibition (Escherichia coli [15]): Active
Activity (Escherichia coli [1]): Active
Activity 5637 [2]: Toxic
Activity 5637 [4]: Toxic

CC1COc2c(N3CCN(C)CC3)c(F)cc3c(=O)c(C(=O)O)cn1c23 (centres undefined) [OFLOXACIN]
Activity (Escherichia coli [1]): Active
Activity 5637 [2]: Toxic
Activity 5637 [4]: Toxic
inhibition (Escherichia coli [16]): Active

CC1(C)S[C@@H]2[C@H](NC(=O)Cc3ccccc3)C(=O)N2[C@H]1C(=O)O [PENICILLIN G]
Activity (Escherichia coli [1]): Active
Activity 5637 [2]: Toxic
inhibition (Escherichia coli [17]): Active
Biofilm inhibition activity (Escherichia coli [5]): Active
Activity 5637 [4]: Toxic

C[C@@H]1CN(c2c(F)c(N)c3c(=O)c(C(=O)O)cn(C4CC4)c3c2F)C[C@H](C)N1 [SPARFLOXACIN]
inhibition (Escherichia coli [18]): Active
Activity (Escherichia coli [1]): Active
Activity 5637 [2]: Toxic
Drug uptake [19]: 0.3 µg/mL
Activity (Escherichia coli [9]): Active
Biofilm inhibition activity (Escherichia coli [5]): Active
inhibition (Escherichia coli [20]): Active
inhibition (Escherichia coli [21]): Active
inhibition (Escherichia coli [22]): inactive
Activity 5637 [4]: Toxic
inhibition (Escherichia coli [23]): Active

CN(C)[C@@H]1C(O)=C(C(N)=O)C(=O)[C@@]2(O)C(O)=C3C(=O)c4c(O)cccc4[C@@](C)(O)[C@H]3C[C@@H]12 [TETRACYCLINE]
Activity (Escherichia coli [1]): Active
Activity 5637 [2]: Toxic
inhibition (Escherichia coli [24]): Active
Activity 5637 [4]: Toxic

GENTAMICIN [listing 1 of 2 here]
Activity 5637 [2]: Toxic
Drug uptake [25]: 2 mg/mL
Activity 5637 [4]: Toxic

GENTAMICIN [listing 2 of 2 here]
inhibition (Escherichia coli [26]): Active
Activity (Escherichia coli [1]): Active
inhibition (Escherichia coli [27]): Active
inhibition (Escherichia coli [28]): inactive
Activity (Escherichia coli [9]): Active
inhibition (Escherichia coli [29]): inactive
